ChEMBL document CHEMBL4229344 (Eur J Med Chem, 2018)

What was measured:
[1] = molecular target: Serine/threonine-protein kinase MAK (Homo sapiens) (UniProt P20794); experiment: Binding affinity to wild-type human partial length MAK (M1 to P314 residues) expressed in bacterial expression system assessed as residual binding level at 1 uM by Kinomescan method relative to control
Procedure, shortened: (§1)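 Kinome-wide competition binding screen against a panel of 468 purified kinases/mutants, with the test compound at a single concentration of 1 μM. Read-out is the relative binding activity of each kinase in the presence of compound.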

[2] = test system: Proto-oncogene tyrosine-protein kinase receptor Ret (Homo sapiens), P07949 [M918T]; experiment: Binding affinity to human partial length RET M918T mutant (E713 to D1014 residues) expressed in bacterial expression system assessed as residual binding level at 1 uM by Kinomescan method relative to control
Sequence of Proto-oncogene tyrosine-protein kinase receptor Ret (Homo sapiens), P07949 [M918T] (P07949 whole entry M918T, the tested form may be a part): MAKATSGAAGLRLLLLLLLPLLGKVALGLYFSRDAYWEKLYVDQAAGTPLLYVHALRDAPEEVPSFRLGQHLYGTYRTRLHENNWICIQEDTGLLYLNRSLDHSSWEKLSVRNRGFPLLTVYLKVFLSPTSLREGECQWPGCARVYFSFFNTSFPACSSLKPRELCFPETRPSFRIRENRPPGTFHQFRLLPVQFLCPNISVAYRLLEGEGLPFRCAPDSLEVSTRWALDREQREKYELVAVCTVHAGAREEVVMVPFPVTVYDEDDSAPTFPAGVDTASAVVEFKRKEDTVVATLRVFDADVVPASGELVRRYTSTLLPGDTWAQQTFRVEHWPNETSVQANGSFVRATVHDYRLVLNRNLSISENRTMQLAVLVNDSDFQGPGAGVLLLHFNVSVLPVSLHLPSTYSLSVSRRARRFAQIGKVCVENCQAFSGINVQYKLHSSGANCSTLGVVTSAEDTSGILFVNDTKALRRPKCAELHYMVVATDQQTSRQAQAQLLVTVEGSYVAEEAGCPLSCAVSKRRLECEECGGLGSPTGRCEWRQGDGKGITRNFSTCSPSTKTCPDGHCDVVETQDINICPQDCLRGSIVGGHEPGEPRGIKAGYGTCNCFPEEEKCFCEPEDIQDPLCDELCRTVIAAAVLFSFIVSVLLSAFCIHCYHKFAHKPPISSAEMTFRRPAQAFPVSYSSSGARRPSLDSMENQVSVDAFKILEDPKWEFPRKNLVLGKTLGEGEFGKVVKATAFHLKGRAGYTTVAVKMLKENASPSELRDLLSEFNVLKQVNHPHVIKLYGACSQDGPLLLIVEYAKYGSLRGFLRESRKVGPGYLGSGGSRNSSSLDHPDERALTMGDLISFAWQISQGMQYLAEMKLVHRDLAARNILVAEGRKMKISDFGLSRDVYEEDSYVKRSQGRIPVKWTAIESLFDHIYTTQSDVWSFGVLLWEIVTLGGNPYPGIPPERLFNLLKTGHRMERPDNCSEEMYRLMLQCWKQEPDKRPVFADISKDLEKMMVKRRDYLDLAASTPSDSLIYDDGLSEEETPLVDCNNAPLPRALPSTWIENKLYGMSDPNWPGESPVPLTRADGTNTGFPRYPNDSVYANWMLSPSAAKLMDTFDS
Procedure, shortened: (§2)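 Kinome-wide single-concentration binding screen (KINOMEscan) at 1 μM against a panel of 468 purified kinases and mutants. Read-out is relative binding of each kinase compared with control. Selectivity across the panel was summarised as an S(10) score.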

[3] = molecular target: Serine/threonine-protein kinase NIM1 (Homo sapiens) (UniProt Q8IY84); experiment: Binding affinity to wild-type human partial length NIM1 (Q44 to N355 residues) expressed in mammalian expression system assessed as residual binding level at 1 uM by Kinomescan method relative to control
Sequence of Serine/threonine-protein kinase NIM1 (Homo sapiens) (Q8IY84 whole entry, the tested form may be a part): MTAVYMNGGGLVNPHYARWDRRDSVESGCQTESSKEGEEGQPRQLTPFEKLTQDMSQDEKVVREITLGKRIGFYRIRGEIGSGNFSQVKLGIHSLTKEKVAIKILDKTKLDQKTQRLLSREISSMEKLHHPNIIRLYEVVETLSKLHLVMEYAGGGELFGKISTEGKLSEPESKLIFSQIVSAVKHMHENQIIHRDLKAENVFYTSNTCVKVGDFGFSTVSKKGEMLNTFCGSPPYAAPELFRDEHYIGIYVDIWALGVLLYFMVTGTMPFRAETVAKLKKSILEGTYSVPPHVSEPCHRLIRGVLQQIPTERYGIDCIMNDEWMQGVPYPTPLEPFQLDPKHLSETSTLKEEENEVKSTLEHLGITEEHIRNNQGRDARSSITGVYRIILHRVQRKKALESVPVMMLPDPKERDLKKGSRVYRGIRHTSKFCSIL

[4] = molecular target: Receptor-interacting serine/threonine-protein kinase 4 (Homo sapiens) (UniProt P57078); experiment: Binding affinity to wild-type human partial length RIPK4 (M1 to V303 residues) expressed in mammalian expression system assessed as residual binding level at 1 uM by Kinomescan method relative to control
Sequence of Receptor-interacting serine/threonine-protein kinase 4 (Homo sapiens) (P57078 whole entry, the tested form may be a part): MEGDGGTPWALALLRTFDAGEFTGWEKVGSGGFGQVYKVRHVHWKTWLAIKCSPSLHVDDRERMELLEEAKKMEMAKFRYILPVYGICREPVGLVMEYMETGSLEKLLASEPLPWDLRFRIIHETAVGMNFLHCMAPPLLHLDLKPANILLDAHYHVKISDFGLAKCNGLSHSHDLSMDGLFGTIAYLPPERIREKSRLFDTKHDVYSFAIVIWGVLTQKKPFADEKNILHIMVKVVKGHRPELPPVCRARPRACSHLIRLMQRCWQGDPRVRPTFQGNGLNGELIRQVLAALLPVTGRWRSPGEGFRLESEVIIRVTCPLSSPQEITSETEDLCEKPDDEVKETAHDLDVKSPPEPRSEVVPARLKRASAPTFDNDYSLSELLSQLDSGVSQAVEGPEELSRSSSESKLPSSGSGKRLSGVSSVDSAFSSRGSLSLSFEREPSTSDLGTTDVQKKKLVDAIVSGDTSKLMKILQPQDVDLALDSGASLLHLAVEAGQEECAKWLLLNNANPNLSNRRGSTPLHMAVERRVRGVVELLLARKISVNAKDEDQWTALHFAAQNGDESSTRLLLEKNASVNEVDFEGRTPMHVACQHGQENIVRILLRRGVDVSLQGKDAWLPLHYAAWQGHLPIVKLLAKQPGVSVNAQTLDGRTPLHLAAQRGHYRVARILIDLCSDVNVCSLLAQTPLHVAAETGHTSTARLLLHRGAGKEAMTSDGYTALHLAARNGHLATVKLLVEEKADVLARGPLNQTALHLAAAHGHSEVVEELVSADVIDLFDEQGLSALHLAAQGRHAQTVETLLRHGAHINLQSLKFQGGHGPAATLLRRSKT

[5] = molecular target: Tyrosine-protein kinase ITK/TSK (Homo sapiens) (UniProt Q08881); experiment: Binding affinity to wild-type human partial length ITK (R335 to L620 residues) expressed in bacterial expression system assessed as residual binding level at 1 uM by Kinomescan method relative to control
EOL1 = experiment: Antitumor activity against human EOL-1 cells xenografted in nu/nu mouse assessed as tumor growth inhibition at 100 mg/kg/day, ip; type: functional; details: read-out: TGI
Procedure, shortened: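 Female nu/nu mice (6 weeks) given subcutaneous right-flank injection of 5 million EOL-1 cells in PBS/Matrigel 1:1. At 200–400 mm3 tumors, randomized to groups of 6 and dosed daily i.p. for 14 days at 25, 50 or 100 mg/kg/d in 0.5% methylcellulose/0.4% Tween80. Tumor volume = W²×L/2, measured daily.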

[6] = molecular target: Serine/threonine-protein kinase Chk1 (Homo sapiens) (UniProt O14757); experiment: Binding affinity to wild-type human partial length CHEK1 (M1 to G289 residues) expressed in bacterial expression system assessed as residual binding level at 1 uM by Kinomescan method relative to control
[7] = molecular target: Cyclin-dependent kinase 4/cyclin D1 (Homo sapiens) (UniProt P11802+P24385); experiment: Binding affinity to wild-type human full length CDK4/cyclinD1 (M1 to E303 residues) expressed in mammalian expression system assessed as residual binding level at 1 uM by Kinomescan method relative to control
Procedure, shortened: (§3)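 Single-concentration (1 μM) competition-binding screen run by KINOMEscan against a panel of 468 purified kinases and mutants. The read-out is the relative binding activity of the test compound to each kinase.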

[8] = molecular target: Serine/threonine-protein kinase PLK1 (Homo sapiens) (UniProt P53350); experiment: Binding affinity to wild-type human partial length PLK1 (A33 to F325 residues) expressed in mammalian expression system assessed as residual binding level at 1 uM by Kinomescan method relative to control
Sequence of Serine/threonine-protein kinase PLK1 (Homo sapiens) (P53350 whole entry, the tested form may be a part): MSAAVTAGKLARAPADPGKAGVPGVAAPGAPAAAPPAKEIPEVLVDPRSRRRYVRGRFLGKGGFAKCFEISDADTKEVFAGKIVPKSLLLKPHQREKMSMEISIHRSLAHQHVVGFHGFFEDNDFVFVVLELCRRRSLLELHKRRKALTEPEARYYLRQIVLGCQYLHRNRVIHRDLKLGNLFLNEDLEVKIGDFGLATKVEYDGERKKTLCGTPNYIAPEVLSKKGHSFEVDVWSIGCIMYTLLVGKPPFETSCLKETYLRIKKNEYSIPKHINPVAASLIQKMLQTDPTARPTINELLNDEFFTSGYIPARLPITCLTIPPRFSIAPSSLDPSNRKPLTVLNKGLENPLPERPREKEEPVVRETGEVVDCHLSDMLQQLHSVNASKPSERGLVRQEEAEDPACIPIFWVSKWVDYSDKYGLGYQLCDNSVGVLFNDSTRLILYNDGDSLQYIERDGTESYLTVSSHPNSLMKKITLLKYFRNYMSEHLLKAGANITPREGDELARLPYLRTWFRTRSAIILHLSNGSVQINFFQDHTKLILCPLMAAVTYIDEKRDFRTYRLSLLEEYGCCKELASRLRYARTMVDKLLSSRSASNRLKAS

[9] = molecular target: LIM domain kinase 1 (Homo sapiens) (UniProt P53667); experiment: Binding affinity to wild-type human full length LIMK1 (M1 to D647 residues) expressed in bacterial expression system assessed as residual binding level at 1 uM by Kinomescan method relative to control; procedure, shortened: as §3
[10] = molecular target: Phosphatidylinositol 3-kinase C2 domain-containing subunit gamma (Homo sapiens) (UniProt O75747); experiment: Binding affinity to wild-type human partial length PIK3C2G (M1 to I1446 residues) expressed in mammalian expression system assessed as residual binding level at 1 uM by Kinomescan method relative to control
[11] = molecular target: Calcium/calmodulin-dependent protein kinase type II subunit alpha (Homo sapiens) (UniProt Q9UQM7); experiment: Binding affinity to wild-type human partial length CAMK2A (M1 to K328 residues) expressed in bacterial expression system assessed as residual binding level at 1 uM by Kinomescan method relative to control; procedure, shortened: as §1
Sequence of Calcium/calmodulin-dependent protein kinase type II subunit alpha (Homo sapiens) (Q9UQM7 whole entry, the tested form may be a part): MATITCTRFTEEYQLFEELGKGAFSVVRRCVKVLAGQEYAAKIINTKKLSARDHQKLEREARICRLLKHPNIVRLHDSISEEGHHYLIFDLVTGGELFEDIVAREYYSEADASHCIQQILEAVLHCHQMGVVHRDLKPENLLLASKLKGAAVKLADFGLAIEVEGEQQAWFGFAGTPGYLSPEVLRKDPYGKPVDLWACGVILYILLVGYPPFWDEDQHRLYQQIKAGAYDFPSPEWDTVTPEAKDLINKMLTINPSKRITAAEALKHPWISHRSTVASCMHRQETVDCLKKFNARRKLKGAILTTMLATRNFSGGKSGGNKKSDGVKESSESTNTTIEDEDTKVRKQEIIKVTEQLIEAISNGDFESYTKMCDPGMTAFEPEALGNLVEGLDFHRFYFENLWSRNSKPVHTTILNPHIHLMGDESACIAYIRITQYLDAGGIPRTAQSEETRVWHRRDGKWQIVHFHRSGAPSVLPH

[12] = molecular target: Calcium/calmodulin-dependent protein kinase type II subunit beta (Homo sapiens) (UniProt Q13554); experiment: Binding affinity to wild-type human partial length CAMK2B (M1 to Q380 residues) expressed in bacterial expression system assessed as residual binding level at 1 uM by Kinomescan method relative to control
Sequence of Calcium/calmodulin-dependent protein kinase type II subunit beta (Homo sapiens) (Q13554 whole entry, the tested form may be a part): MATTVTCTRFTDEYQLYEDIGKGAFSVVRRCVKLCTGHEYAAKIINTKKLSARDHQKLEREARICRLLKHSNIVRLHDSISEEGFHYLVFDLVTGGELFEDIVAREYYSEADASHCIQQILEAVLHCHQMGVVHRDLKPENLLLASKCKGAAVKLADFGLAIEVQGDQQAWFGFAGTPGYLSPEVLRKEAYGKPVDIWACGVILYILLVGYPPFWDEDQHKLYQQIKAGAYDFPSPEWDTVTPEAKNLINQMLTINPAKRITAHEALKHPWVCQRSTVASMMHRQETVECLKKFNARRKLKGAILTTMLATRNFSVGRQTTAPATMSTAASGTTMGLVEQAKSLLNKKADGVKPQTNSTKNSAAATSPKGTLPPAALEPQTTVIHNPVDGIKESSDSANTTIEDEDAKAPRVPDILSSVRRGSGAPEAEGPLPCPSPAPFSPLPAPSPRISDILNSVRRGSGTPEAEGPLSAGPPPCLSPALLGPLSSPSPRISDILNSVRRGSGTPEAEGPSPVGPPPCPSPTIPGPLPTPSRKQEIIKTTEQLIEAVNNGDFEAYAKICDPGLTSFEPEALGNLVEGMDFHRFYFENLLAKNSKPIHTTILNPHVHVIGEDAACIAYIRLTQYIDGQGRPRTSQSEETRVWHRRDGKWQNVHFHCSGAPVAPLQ

[13] = molecular target: Hepatocyte growth factor receptor (Homo sapiens) (UniProt P08581); experiment: Binding affinity to wild-type human partial length MET (D1010 to S1367 residues) expressed in bacterial expression system assessed as residual binding level at 1 uM by Kinomescan method relative to control
[14] = molecular target: Serine/threonine-protein kinase Sgk2 (Homo sapiens) (UniProt Q9HBY8); experiment: Binding affinity to wild-type human partial length SGK2 (L54 to C427 residues) expressed in mammalian expression system assessed as residual binding level at 1 uM by Kinomescan method relative to control
[15] = molecular target: Serine/threonine-protein kinase 16 (Homo sapiens) (UniProt O75716); experiment: Binding affinity to wild-type human partial length STK16 (G11 to I305 residues) expressed in bacterial expression system assessed as residual binding level at 1 uM by Kinomescan method relative to control
[16] = molecular target: Serine/threonine-protein kinase PAK 6 (Homo sapiens) (UniProt Q9NQU5); experiment: Binding affinity to wild-type human partial length PAK6 (N298 to C681 residues) expressed in bacterial expression system assessed as residual binding level at 1 uM by Kinomescan method relative to control
[17] = test system: Mast/stem cell growth factor receptor Kit (Homo sapiens), P10721 [L576P]; experiment: Binding affinity to human partial length KIT L576P mutant (Y545 to D952 residues) expressed in bacterial expression system assessed as residual binding level at 1 uM by Kinomescan method relative to control; procedure, shortened: as §2
[18] = molecular target: MAP kinase-activated protein kinase 5 (Homo sapiens) (UniProt Q8IW41); experiment: Binding affinity to wild-type human partial length MAPKAPK5 (M1 to D322 residues) expressed in mammalian expression system assessed as residual binding level at 1 uM by Kinomescan method relative to control
[19] = molecular target: Protein-tyrosine kinase 6 (Homo sapiens) (UniProt Q13882); experiment: Binding affinity to wild-type human partial length BRK (L166 to T451 residues) expressed in bacterial expression system assessed as residual binding level at 1 uM by Kinomescan method relative to control
Procedure, shortened: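 Single-concentration KINOMEscan (DiscoverX) binding screen at 1 μM against a panel of 468 purified kinases and mutants. The read-out is binding relative to control.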

Sequence of Serine/threonine-protein kinase MAK (Homo sapiens) (P20794 whole entry, the tested form may be a part): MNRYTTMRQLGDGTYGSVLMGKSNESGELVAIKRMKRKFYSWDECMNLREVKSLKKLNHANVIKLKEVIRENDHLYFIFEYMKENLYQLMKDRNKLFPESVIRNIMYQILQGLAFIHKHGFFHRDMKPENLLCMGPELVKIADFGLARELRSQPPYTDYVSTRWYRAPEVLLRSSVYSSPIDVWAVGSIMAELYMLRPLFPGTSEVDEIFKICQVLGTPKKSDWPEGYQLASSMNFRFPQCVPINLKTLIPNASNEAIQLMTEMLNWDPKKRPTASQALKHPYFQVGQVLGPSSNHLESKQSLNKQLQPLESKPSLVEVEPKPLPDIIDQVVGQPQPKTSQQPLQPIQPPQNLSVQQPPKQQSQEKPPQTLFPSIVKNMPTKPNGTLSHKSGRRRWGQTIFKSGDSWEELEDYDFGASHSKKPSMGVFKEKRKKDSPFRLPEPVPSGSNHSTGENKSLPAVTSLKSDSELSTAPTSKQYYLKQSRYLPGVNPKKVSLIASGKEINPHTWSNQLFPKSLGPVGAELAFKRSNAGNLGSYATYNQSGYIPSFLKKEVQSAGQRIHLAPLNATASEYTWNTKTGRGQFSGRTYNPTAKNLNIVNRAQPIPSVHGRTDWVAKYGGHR

Molecule `Cc1ccc(NC(=O)c2ccc(CN(CCN(C)C)C(=O)c3cccnc3)cc2)cc1Nc1nccc(-c2cccnc2)n1` has an Activity [1] of 92%, an Activity [2] of 85% and an Activity [3] of 100%. It also gave an Activity [4] of 97%, an Activity [5] of 100% and an inhibition in vivo at 100 mg/kg/day (EOL1) of 100%. The Activity [6] was 100%, the Activity [7] was 100% and the Activity [8] was 100%. For the same molecule, the Activity [9] was 100%, the Activity [10] was 100% and the Activity [11] was 89%. For the same molecule, the Activity [12] was 99%, the Activity [13] was 90% and the Activity [14] was 100%. The Activity [15] was 88%, the Activity [16] was 90% and the Activity [17] was 0.6%. The Activity [18] was 100% and the Activity [19] was 81%.
